Source: ChEMBL document CHEMBL3612009, “Synthesis and structure-activity relationship study of a new series of antiparasitic aryloxyl thiosemicarbazones inhibiting Trypanosoma cruzi cruzain” (Eur J Med Chem, 2015)

What was measured:
[1] = Cytotoxicity against mouse L929 cells assessed as cell viability after 96 hrs by alamarBlue assay; format: cell-based
In short: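 Uninfected L-929 cells at the same cell number and timing as the beta-galactosidase assay; increasing concentrations starting at the T. cruzi IC50, quadruplicate. After 96 h, alamarBlue added; absorbance at 570 and 600 nm read 6 h later. Viability as % reduction versus untreated; CC50 by linear interpolation.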

[2] = Cytotoxicity against BALB/c mouse splenocytes assessed as maximum non-toxic concentration by measuring [3H]-thymidine incorporation after 24 hrs by liquid scintillation counting; format: cell-based, Splenocyte
In short: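 BALB/c splenocytes, 5 x 10^6 cells/well, given compounds at 1.23, 3.7, 33.33 and 100 µg/mL, 1% DMSO final, triplicate; 24 h at 37 °C, 5% CO2. Then 1.0 µCi [3H]-thymidine added; cells harvested and counted by liquid scintillation. Highest non-cytotoxic concentration taken from % incorporation.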

[3] = target: Cruzipain (Trypanosoma cruzi) (UniProt P25779); test: Inhibition of Trypanosoma cruzi catalytic activity of cruzain using Z-FR-AMC as substrate at 50 uM after 10 mins by fluorescence assay
[4] = Selectivity index, ratio of CC50 for mouse L929 cells to IC50 for amastigote and trypomastigote forms of Trypanosoma cruzi Tulahuen; format: functional
In short: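 SI = CC50 in uninfected L-929 fibroblasts (alamarBlue, 96 h) divided by IC50 against intracellular amastigote/trypomastigote forms (beta-galactosidase assay, 7 days).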

Trypanosoma cruzi [5] = test: Antitrypanosomal activity against amastigote and trypomastigote forms of Trypanosoma cruzi Tulahuen expressing beta-galactosidase gene infected in mouse L-929 cells assessed as inhibition of parasite growth at 100 uM after 7 days by colorimetric betagalactosidase assay; format: functional; conditions: L929, 168 h
Trypanosoma cruzi [6] = test: Antiparasitic activity against epimastigotes of Trypanosoma cruzi Dm28c assessed as reduction of parasite count after 5 days; format: functional; conditions: 120 h
Trypanosoma cruzi [7] = test: Antiparasitic activity against trypomastigotes of Trypanosoma cruzi Y assessed as reduction of parasite count after 24 hrs; format: functional
Trypanosoma cruzi [8] = test: Antitrypanosomal activity against amastigote and trypomastigote forms of Trypanosoma cruzi Tulahuen expressing beta-galactosidase gene infected in mouse L-929 cells assessed as inhibition of parasite growth after 7 days by colorimetric betagalactosidase assay; format: functional, organism-based; conditions: L929, 168 h
Cruzipain = Cruzipain (Trypanosoma cruzi, UniProt P25779); test: Inhibition of Trypanosoma cruzi catalytic activity of cruzain using Z-FR-AMC as substrate after 10 mins by fluorescence assay
Trypanosoma cruzi [9] = test: Antiparasitic activity against trypomastigotes of Trypanosoma cruzi Y assessed as induction of parasite death at 5 uM after 24 hrs using propidium iodide staining after 24 hrs by flow cytometry analysis; format: functional
In short: (§1)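 Y strain trypomastigotes (4x10^5) in RPMI-1640 with 10% FBS, exposed to test agent for 24 h at 37 °C, 5% CO2; then stained with propidium iodide and analysed by flow cytometry, at least 10,000 events. Read-out is % PI-positive cells versus untreated parasites; Triton X-100 as positive control. Two independent experiments, each concentration in duplicate.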

Trypanosoma cruzi [10] = test: Antiparasitic activity against trypomastigotes of Trypanosoma cruzi Y assessed as induction of parasite death at 0.5 uM after 24 hrs using propidium iodide staining after 24 hrs by flow cytometry analysis; format: functional; in short: as §1

Sequence of Cruzipain (Trypanosoma cruzi) (P25779 123-467 limits assumed): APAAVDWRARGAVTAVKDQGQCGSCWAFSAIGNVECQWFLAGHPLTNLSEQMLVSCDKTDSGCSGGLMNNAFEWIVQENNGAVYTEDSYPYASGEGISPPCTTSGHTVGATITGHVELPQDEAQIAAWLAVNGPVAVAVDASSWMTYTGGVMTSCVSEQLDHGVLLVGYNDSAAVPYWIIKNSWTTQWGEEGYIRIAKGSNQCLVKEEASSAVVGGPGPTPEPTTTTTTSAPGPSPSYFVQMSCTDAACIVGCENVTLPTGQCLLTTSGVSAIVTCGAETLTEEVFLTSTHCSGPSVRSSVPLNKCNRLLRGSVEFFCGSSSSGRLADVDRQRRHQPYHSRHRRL
Sequence of Cruzipain (P25779 whole entry): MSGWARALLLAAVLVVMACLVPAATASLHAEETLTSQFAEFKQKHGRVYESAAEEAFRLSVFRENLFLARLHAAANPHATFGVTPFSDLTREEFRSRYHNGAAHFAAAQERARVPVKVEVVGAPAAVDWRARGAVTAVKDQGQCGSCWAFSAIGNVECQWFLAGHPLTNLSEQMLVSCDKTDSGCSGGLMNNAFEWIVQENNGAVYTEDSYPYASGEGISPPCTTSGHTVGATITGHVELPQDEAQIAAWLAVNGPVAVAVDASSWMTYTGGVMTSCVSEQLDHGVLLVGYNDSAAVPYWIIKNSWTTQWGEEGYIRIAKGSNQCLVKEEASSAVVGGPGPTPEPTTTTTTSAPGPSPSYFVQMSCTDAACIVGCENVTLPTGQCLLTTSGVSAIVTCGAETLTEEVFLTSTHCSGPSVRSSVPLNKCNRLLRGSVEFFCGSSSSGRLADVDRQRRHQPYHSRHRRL

SMILES | CC50 at 96 h [1] [µM] | MNTC at 24 h [2] [nM] | inhibition [3] [%] | Ratio CC50/IC50 [4] | inhibition at 100 µM (Trypanosoma cruzi [5]) [%] | IC50 (Trypanosoma cruzi [6]) [µM] | CC50 (Trypanosoma cruzi [7]) [µM] | IC50 (Trypanosoma cruzi [8]) [µM] | IC50 (Cruzipain) [µM] | Activity (Trypanosoma cruzi [9]) [%] | Activity (Trypanosoma cruzi [10]) [%]
NC(=S)N/N=C(\COc1ccc2ccccc2c1)c1ccc(Br)cc1 | > 193 | 2400 | 72.1 | >14.3 | > 70 | 5.3 | 5 | 13.5 | – | – | –
CNC(=S)N/N=C(/COc1ccc(Br)cc1)c1ccc(F)cc1 | – | – | 30 | – | > 70 | 15.7 | 7.4 | – | – | – | –
NC(=S)N/N=C(/COc1ccc(Br)cc1)c1cccc2ccccc12 | 12.1 | 2400 | 73.6 | 2.5 | > 70 | 7.5 | 14.7 | 4.8 | – | – | –
NC(=S)N/N=C(/COc1ccc(Br)cc1)c1ccc(F)cc1 | < 26.2 | 2600 | 53.1 | <2.5 | > 70 | 3.8 | 3.6 | 10.7 | – | – | –
NC(=S)N/N=C(\COc1ccccc1)c1ccc(Br)cc1 | 54.9 | 137000 | 61.8 | 10.2 | > 70 | 3 | 6.6 | 5.4 | – | – | –
COc1cccc(OC/C(=N\NC(N)=S)c2ccc(Br)cc2)c1 | 50.7 | 2500 | 62.8 | 5.1 | > 70 | 3.7 | 1.2 | 9.9 | – | – | –
NC(=S)N/N=C(\COc1ccccc1Cl)c1ccc(Br)cc1 | 25.1 | < 2500 | 58.9 | 1.9 | > 70 | 3.5 | 6 | 13.5 | – | – | –
NC(=S)N/N=C(/COc1ccc(Br)cc1)c1ccccc1 | < 27.5 | 68600 | 67.6 | <2.7 | > 70 | 14.5 | 2.4 | 10.2 | – | – | –
NC(=S)N/N=C(\COc1ccc(Cl)c(Cl)c1)c1ccc(Br)cc1 | 23.1 | < 2300 | 99.1 | 2.8 | > 70 | 1.8 | 3 | 8.3 | 0.008 | 44.9 | 2.3
CNC(=S)N/N=C(/COc1ccc(Br)cc1)c1ccc(OC)cc1 | – | – | 29.8 | – | > 70 | 4.5 | 3.6 | – | – | – | –
NC(=S)N/N=C(/COc1ccc(Br)cc1)c1ccc(-c2ccccc2)cc1 | 22.7 | 2300 | 88.9 | 6.9 | > 70 | 3.9 | 2.1 | 3.3 | 0.6 | – | –
COc1ccc(/C(COc2ccc(Br)cc2)=N\NC(=S)Nc2ccccc2)cc1 | – | – | 42.8 | – | > 70 | 10.2 | – | – | – | – | –
NC(=S)N/N=C(\COc1ccc(-c2ccccc2)cc1)c1ccc(Br)cc1 | 90.8 | 22700 | 63.7 | 1.2 | > 70 | 4.1 | 12.3 | 76.6 | – | – | –
COc1ccc(OC/C(=N\NC(N)=S)c2ccc(Br)cc2)cc1 | 102 | < 2500 | 75.8 | 11.4 | > 70 | 1.8 | 3.7 | 8.9 | – | – | –
CC(=O)Nc1ccc(OC/C(=N\NC(N)=S)c2ccc(Br)cc2)cc1 | 94.9 | 2400 | 80.7 | 2.2 | > 70 | 15.6 | 3.5 | 43.2 | – | – | –
Fc1ccc(/C(COc2ccc(Br)cc2)=N\NC(=S)Nc2ccccc2)cc1 | – | – | 35 | – | > 70 | – | 15.6 | – | – | – | –

SMILES | CC50 at 96 h [1] [µM] | MNTC at 24 h [2] [nM] | inhibition [3] [%] | Ratio CC50/IC50 [4] | inhibition at 100 µM (Trypanosoma cruzi [5]) [%] | IC50 (Trypanosoma cruzi [6]) [µM] | CC50 (Trypanosoma cruzi [7]) [µM] | IC50 (Trypanosoma cruzi [8]) [µM] | IC50 (Cruzipain) [µM] | Activity (Trypanosoma cruzi [9]) [%] | Activity (Trypanosoma cruzi [10]) [%]
NC(=S)N/N=C(\COc1cccc(Cl)c1Cl)c1ccc(Br)cc1 | 23.1 | 23100 | 81.8 | 2.8 | > 70 | 4.4 | 5.7 | 10.8 | – | – | –
NC(=S)N/N=C(\COc1cccc(Cl)c1)c1ccc(Br)cc1 | < 50.2 | 2500 | 51.8 | <2 | > 70 | 2.2 | 1.6 | 25.1 | – | – | –
NC(=S)N/N=C(\COc1cccc(Br)c1)c1ccc(Br)cc1 | > 180 | 2700 | 81.3 | >1.2 | > 70 | 3.9 | 6.2 | 149 | – | – | –
NC(=S)N/N=C(\COc1ccc(I)cc1)c1ccc(Br)cc1 | < 20.4 | 2100 | 63.3 | 2.4 | > 70 | 2.9 | 2.1 | 8.6 | – | – | –
NC(=S)N/N=C(\COc1cccc(-c2ccccc2)c1)c1ccc(Br)cc1 | – | 2300 | 65.4 | – | > 70 | 4.4 | 28.3 | > 182 | – | – | –
CC(C)(C)c1ccc(OC/C(=N\NC(N)=S)c2ccc(Br)cc2)cc1 | 23.8 | 2400 | 85.3 | 1.6 | > 70 | 5.2 | 2.2 | 15.2 | – | – | –
COc1ccc(/C(COc2ccc(Br)cc2)=N\NC(N)=S)cc1 | < 25.4 | 2500 | 38.7 | <2.1 | > 70 | 3.1 | 5 | 11.9 | – | – | –
NC(=S)N/N=C(/COc1ccc(Br)cc1)c1ccc(Br)cc1 | 22.6 | 22600 | 11.8 | >2.8 | > 70 | 11.9 | 3.9 | < 8.1 | – | – | –
Cc1ccc(/C(COc2ccc(Br)cc2)=N\NC(N)=S)cc1 | 13.2 | 13200 | 70.9 | 1.7 | > 70 | 3.7 | 3.1 | 7.9 | – | – | –
NC(=S)N/N=C(\COc1ccc(Cl)cc1)c1ccc(Br)cc1 | < 25.1 | < 2500 | 73.6 | <2.2 | > 70 | 4.6 | 5.7 | 11.2 | – | – | –
NC(=S)N/N=C(\COc1ccc(F)cc1)c1ccc(Br)cc1 | 52.3 | 2600 | 84 | 3.3 | > 70 | 1.8 | 3.1 | 15.7 | 0.4 | – | –
CC1CS(=O)(=O)CCN1/N=C/c1ccc([N+](=O)[O-])o1 (stereo not given) [NIFURTIMOX] | – | – | – | – | – | – | 2.7 | – | – | – | –
NC(=S)N/N=C(\COc1cccc2ccccc12)c1ccc(Br)cc1 | < 96.5 | 2400 | – | <2 | > 70 | 3 | 3.4 | 48.3 | – | – | –
CCc1ccc(OC/C(=N\NC(N)=S)c2ccc(Br)cc2)cc1 | < 25.5 | 2600 | 75.1 | <4 | > 70 | 2.1 | 1.8 | 6.4 | – | – | –
NC(=S)N/N=C(/COc1ccc(Br)cc1)c1ccc(Cl)cc1 | 25.1 | 12500 | 67.5 | 1.7 | > 70 | 3.6 | 5.3 | 14.8 | – | – | –
